Test results reported in PubChem BioAssay.
Calls of active or inactive are those of the source.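 Rule for the calls, unless noted: active = viability at or under a set limit in both replicates, limit being median viability minus 3 SD (cut at about 48% in these data, passing the limit was not always enough); inconclusive = at or under the limit in just one replicate; inactive = at or above the limit in both replicates.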

Assays:
[1] = Her2 expression decrease, cell viability multiplex – SKBR3 breast tumor cells, AlphaScreen, ATP viability, primary screen (AID 461;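 active = Her2 level under about 52% in both replicate screens, with viability over 70% of control, limit read from the data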;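 for Her2 level: lower value means less Her2 protein in the cells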;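 for viability: percent of carrier control wells set as 100% viability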); details: SKBR3 Her2 protein level, 18-24 h, measured here: SKBR3 viability, ATP luminescence, at 10 µM
[2] = target: Receptor tyrosine-protein kinase erbB-2 (Homo sapiens) (UniProt P04626); experiment: as above; details: 18-24 h, at 10 µM, stronger effect = lower value
Sequence of Receptor tyrosine-protein kinase erbB-2 (Homo sapiens) (P04626 whole entry, looked up): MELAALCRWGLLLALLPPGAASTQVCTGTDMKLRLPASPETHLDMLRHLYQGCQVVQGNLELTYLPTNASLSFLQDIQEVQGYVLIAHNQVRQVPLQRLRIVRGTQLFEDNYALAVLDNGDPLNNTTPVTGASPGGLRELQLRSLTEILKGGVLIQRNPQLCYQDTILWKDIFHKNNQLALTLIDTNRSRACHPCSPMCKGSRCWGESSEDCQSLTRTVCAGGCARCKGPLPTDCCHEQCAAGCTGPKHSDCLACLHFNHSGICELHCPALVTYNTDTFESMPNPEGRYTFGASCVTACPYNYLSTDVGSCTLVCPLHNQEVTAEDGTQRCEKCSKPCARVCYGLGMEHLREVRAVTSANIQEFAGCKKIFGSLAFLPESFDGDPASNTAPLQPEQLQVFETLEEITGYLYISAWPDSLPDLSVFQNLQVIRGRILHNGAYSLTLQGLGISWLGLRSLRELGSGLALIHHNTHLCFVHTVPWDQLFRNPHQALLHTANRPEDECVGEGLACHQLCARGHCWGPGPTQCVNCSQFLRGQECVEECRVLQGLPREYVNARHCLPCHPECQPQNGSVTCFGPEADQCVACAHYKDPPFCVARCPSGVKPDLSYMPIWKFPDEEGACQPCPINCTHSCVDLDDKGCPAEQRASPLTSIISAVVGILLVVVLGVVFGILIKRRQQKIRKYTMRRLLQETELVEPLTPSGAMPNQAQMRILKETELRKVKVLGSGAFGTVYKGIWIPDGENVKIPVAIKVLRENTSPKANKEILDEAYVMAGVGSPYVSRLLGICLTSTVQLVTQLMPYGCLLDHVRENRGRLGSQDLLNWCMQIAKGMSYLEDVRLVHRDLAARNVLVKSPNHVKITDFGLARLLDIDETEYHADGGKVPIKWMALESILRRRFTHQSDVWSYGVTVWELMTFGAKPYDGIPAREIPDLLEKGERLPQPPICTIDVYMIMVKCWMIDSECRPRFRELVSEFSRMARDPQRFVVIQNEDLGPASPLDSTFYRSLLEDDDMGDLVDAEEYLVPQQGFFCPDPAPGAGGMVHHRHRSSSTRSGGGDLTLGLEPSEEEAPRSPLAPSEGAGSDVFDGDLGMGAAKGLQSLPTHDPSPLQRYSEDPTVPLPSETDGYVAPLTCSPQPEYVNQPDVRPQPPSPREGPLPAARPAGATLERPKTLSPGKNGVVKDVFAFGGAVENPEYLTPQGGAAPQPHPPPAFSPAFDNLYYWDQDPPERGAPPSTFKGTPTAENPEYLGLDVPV

[3] = reduced viability of SK-BR-3 breast cancer cells – cell-based, 24 h, human, pilot screen (AID 572;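 active = viability at or below 10% of carrier control in both of two separate runs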;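 note: compound exposure lasted between 18 and 24 h rather than exactly 24 h; 100% = carrier-treated control wells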); details: SK-BR-3 viability, CellTiter-Glo luminescence, at 10 µM, stronger effect = lower value
[4] = HUVEC growth inhibition – cell-based, human, primary screen (AID 575;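 active = viability at or below 30% in both replicate assays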;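 note: 100% = median of untreated cell wells with 0.1% DMSO on each plate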); details: HUVEC proliferation, CellTiter-Glo luminescence, 72 h; at 10 µM; stronger effect = lower value
Summary of the method: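 Test system – primary HUVEC, no more than 12 passages · Dosing – one dose, 10 µM final, 0.1% DMSO · Times – 72 h treatment at 37 °C · Measured by – ATP-based CellTiter-Glo luminescent read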

[5] = H69AR cell proliferation blockers – human, duplicate replicates, primary screen (AID 580); details: H69AR lung tumor cells viability, ATP luminescence, 72 h; at 10 µM; stronger effect = lower value;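 note: 100% = mean luminescence of untreated wells and 0% = no signal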
[6] = MRP1 drug-resistance reversers in H69AR cells – cell-based, doxorubicin co-treatment, pilot screen (AID 601;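 active = viability loss from added drug above about 55%, and viability with drug at most 40%, in both replicates, limit read from the data, passing the limit was not always enough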); details: CellTiter-Glo, 72 h, at 10 µM; for differential viability (reversal): stronger effect = higher value
[7] = yeast transport mutant growth inhibition pilot in 384-well plates, post-Golgi transport modulator project (AID 636; in the data active = inhibition above about 31%); details: absorbance 615 nm, about 18 h, stronger effect = higher value
[8] = growth suppression of yeast trafficking mutant, preliminary HTS, modulators of trafficking downstream of Golgi apparatus project, 1536-format plate, OD 615 nm (AID 637; in the data active = inhibition above about 30%); details: yeast transport mutant growth, absorbance 615 nm, 18 h; stronger effect = higher value
[9] = H69AR cells + 2 uM doxorubicin, measured here: viability with 2 uM doxorubicin, stronger effect = lower value
[10] = H69AR cells, compound alone cytotoxicity

SMILES | viability [1] [%] | Her2 level [2] | viability [3] | viability [4] | viability [5] | differential viability (reversal) ([6]; H69AR cells + 2 uM doxorubicin) | viability [6, 9] [%] | viability [6, 10] [%] | inhibition [7] | inhibition [8]
COc1cc(C(=O)Nc2cccc(-c3nc4cc(C)ccc4o3)c2)cc(OC)c1OC | 95 | 80% (inactive) | 95% (inactive) | 66.8% (inactive) | 55.7% (inactive) | 4.43% (inactive) | 51.3 | 55.7 | -5% (inactive) | 4.76% (inactive)
Cc1c(C(=O)OCC(C)C)[nH]c2c1C(=O)CC(c1ccco1)C2 (stereo not given) | 80.5 | 58% (inactive) | 80.5% (inactive) | 18.5% (active) | 24.1% (active) | -22.6% (inactive) | 46.6 | 24.1 | -1.2% (inactive) | -3.28% (inactive)
CSc1nc2c(ccc3ccccc32)o1 | 114 | 83.5% (inactive) | 114% (inactive) | 92.4% (inactive) | 90.7% (inactive) | 2.83% (inactive) | 87.9 | 90.7 | -1.32% (inactive) | 6.94% (inactive)
COc1ccc2[nH]c(=O)c(CNC3CCCCC3)cc2c1 | 101 | 93% (inactive) | 101% (inactive) | 115% (inactive) | 89.5% (inactive) | 5% (inactive) | 84.5 | 89.5 | -4.16% (inactive) | 0.5% (inactive)
COc1ccc(CNC(=O)c2cc(-c3ccc(OC)c(OC)c3)on2)cc1 | 116 | 88.5% (inactive) | 116% (inactive) | 118% (inactive) | 94.4% (inactive) | 8.78% (inactive) | 85.6 | 94.4 | -5.95% (inactive) | -3.83% (inactive)
COc1cccc(CNC(=O)C2CCN(S(=O)(=O)c3ccc(F)cc3)CC2)c1 | 128 | 98.5% (inactive) | 128% (inactive) | 95.1% (inactive) | 97.5% (inactive) | -7.57% (inactive) | 105 | 97.5 | -2.37% (inactive) | 0.48% (inactive)
Cc1occc1-c1nnc(SCC(=O)N2CCc3ccccc32)o1 | 98.5 | 82.5% (inactive) | 98.5% (inactive) | 85.8% (inactive) | 3.12% (active) | 0.62% (inactive) | 2.5 | 3.12 | -3.01% (inactive) | -3.02% (inactive)
CCOC(=O)c1c(C)n(C)c2ccc(OC)c(NC(=O)CCN3CCSCC3)c12 | 122 | 91.5% (inactive) | 122% (inactive) | 96.7% (inactive) | 83.5% (inactive) | -1.65% (inactive) | 85.1 | 83.5 | -2.89% (inactive) | -2.74% (inactive)
COc1cc(-c2c(C#N)c(N)nc3c2CCCC3)cc(OC)c1OC | 89 | 72% (inactive) | 89% (inactive) | 74.2% (inactive) | 76.4% (inactive) | -9.71% (inactive) | 86.1 | 76.4 | -2.63% (inactive) | 3.39% (inactive)
Cc1cc(S(=O)(=O)NC2CCCCC2)ccc1OCC(=O)NCc1ccccn1 | 91.5 | 84% (inactive) | 91.5% (inactive) | 105% (inactive) | 99.1% (inactive) | 6.34% (inactive) | 92.8 | 99.1 | -0.53% (inactive) | 4.52% (inactive)
COC(=O)c1cc(NC(=O)C2COc3ccccc3O2)cc(C(=O)OC)c1 (stereo not given) | 106 | 86% (inactive) | 106% (inactive) | 91.1% (inactive) | 84.2% (inactive) | 10.2% (inactive) | 74 | 84.2 | -5.6% (inactive) | 0.32% (inactive)
COc1cc(NC2=CC(=O)CC(C)(C)C2)cc(OC)c1 | 77 | 133% (inactive) | 77% (inactive) | 85.5% (inactive) | 96.8% (inactive) | 6.11% (inactive) | 90.6 | 96.8 | 0.26% (inactive) | -7.17% (inactive)
Cc1cc(-c2ccc(F)cc2)nc2cc(C(N)=O)nn12 | 94.5 | 104% (inactive) | 94.5% (inactive) | 84.6% (inactive) | 87.6% (inactive) | -1.99% (inactive) | 89.6 | 87.6 | -2.47% (inactive) | 17.3% (inactive)
O=S(=O)(NCc1cccnc1)c1cccc2nsnc12 | 98 | 83.5% (inactive) | 98% (inactive) | 89.6% (inactive) | 92.3% (inactive) | 6.5% (inactive) | 85.8 | 92.3 | -7.07% (inactive) | 6.56% (inactive)
Cc1cccc(-c2nnn(CC/C(N)=N/O)n2)c1 | 85 | 84.5% (inactive) | 85% (inactive) | 85.3% (inactive) | 104% (inactive) | -1.3% (inactive) | 105 | 104 | -2.53% (inactive) | -0.16% (inactive)
CCn1cc(C(=O)NCCCOC)c(=O)c2cc(S(=O)(=O)N(C)C3CCCCC3)ccc21 | 87 | 114% (inactive) | 87% (inactive) | 101% (inactive) | 90.8% (inactive) | -13% (inactive) | 104 | 90.8 | -0.9% (inactive) | -5.33% (inactive)
